Source: ChEMBL document CHEMBL1125378, “alpha-Methyl polyamines: metabolically stable spermidine and spermine mimics capable of supporting growth in cells depleted of polyamines” (J Med Chem, 1992)

Key:
[1] = Retention time was determined; format: ADME
HT-29 [2] = assay: Compound level in 72 hr DFMO (5 mM)-treated HT-29 cells after exposure to 10 uM spermidine; format: functional, cell-based; settings: Homo sapiens
Procedure, shortened: (§1)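 HT29 cells pretreated with 5 mM DFMO for 120 h, then polyamine added and culture continued with DFMO for 72 h (experiment A); refed at 96 h. Cellular polyamine content given as nmol/mg protein (detection limit 0.2). SD from at least four separate experiments.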

L1210 [3] = assay: Compound level in 72 hr DFMO (5 mM)-treated L1210 cells after exposure to 10 uM 1,12-dimethylspermine; format: functional, cell-based; settings: Mus musculus
Procedure, shortened: (§2)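 L1210 cells held in 5 mM DFMO for 72 h before polyamine addition and through a further 72 h, refed at 72 h; controls without DFMO cultured 72 h in total. Intracellular polyamines reported as nmol/mg protein (detection limit 0.2). Mean ± SD from at least four separate experiments.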

L1210 [4] = assay: Compound level in 72 h DFMO (5 mM)-treated L1210 cells after exposure to 10 uM spermine; format: functional, cell-based; settings: Mus musculus; procedure, shortened: as §2
L1210 [5] = assay: Compound level in 72 hr DFMO (5 mM)-treated L1210 cells after exposure to 10 uM spermidine; format: functional, cell-based; settings: Mus musculus; procedure, shortened: as §2
SV3T3 [6] = assay: Compound level in SV3T3 cells after 96 hr; format: functional, cell-based; settings: Mus musculus
SV3T3 [7] = assay: Compound level in 96 hr DFMO (5 mM)-treated SV3T3 cells after exposure to 25 uM spermine; format: functional, cell-based; settings: Mus musculus
HT-29 [8] = assay: Compound level in HT-29 cells after 72 h; format: functional, cell-based; settings: Homo sapiens
Homo sapiens = species: Homo sapiens; assay: Compound level in DFMO-treated HT-29 cells after 96 h; format: functional, cell-based
Procedure, shortened: (§3)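 HT29 experiment B: 5 mM DFMO for 120 h before addition and throughout a further 96 h; refed at 96 h. Cells without DFMO cultured 96 h in total. Polyamines measured as nmol/mg protein (detection limit 0.2). SD from at least four separate experiments.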

SV3T3 [9] = assay: Compound level in 72 hr DFMO (5 mM)-treated SV3T3 cells after exposure to 10 uM spermine; format: functional, cell-based; settings: Mus musculus
Procedure, shortened: (§4)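 SV-3T3 fibroblasts (experiment A) held in 5 mM DFMO for 72 h before polyamine addition and throughout a further 72 h. Intracellular polyamines expressed as nmol/mg protein (detection limit 0.05). SD from at least four separate experiments, or duplicate where no SD is given.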

SV3T3 [10] = assay: Compound level in 72 hr DFMO (5 mM)-treated SV3T3 cells after exposure to 10 uM spermidine; format: functional, cell-based; settings: Mus musculus; procedure, shortened: as §4
HT-29 [11] = assay: Compound level in 72 hr DFMO (5 mM)-treated HT-29 cells after exposure to 25 uM 1-methylspermine; format: functional, cell-based; settings: Homo sapiens; procedure, shortened: as §1
HT-29 [12] = assay: Compound level in 72 hr DFMO (5 mM)-treated HT-29 cells after exposure to 10 uM spermine; format: functional, cell-based; settings: Homo sapiens; procedure, shortened: as §1
HT-29 [13] = assay: Compound level in HT-29 cells after 96 h; format: functional, cell-based; settings: Homo sapiens; procedure, shortened: as §3
L1210 [14] = assay: Compound level in L1210 cells after 72 h; format: functional, cell-based; settings: Mus musculus; procedure, shortened: as §2
L1210 [15] = assay: Compound level in DFMO-treated L1210 cells at 0 h; format: functional, cell-based; settings: Mus musculus; procedure, shortened: as §2
HT-29 [16] = assay: Compound level in 72 hr DFMO (5 mM)-treated HT-29 cells after exposure to 10 uM 1-methylspermine; format: functional, cell-based; settings: Homo sapiens; procedure, shortened: as §1
HT-29 [17] = assay: Compound level in 96 hr DFMO (5 mM)-treated HT-29 cells after exposure to 10 uM spermine; format: functional, cell-based; settings: Homo sapiens
SV3T3 [18] = assay: Compound level in DFMO-treated SV3T3 cells at 0 h; format: functional, cell-based; settings: Mus musculus; procedure, shortened: as §4
HT-29 [19] = assay: Compound level in 72 hr DFMO (5 mM)-treated HT-29 cells after exposure to 15 uM spermine; format: functional, cell-based; settings: Homo sapiens; procedure, shortened: as §1
HT-29 [20] = assay: Compound level in DFMO-treated HT-29 cells after 72 h; format: functional, cell-based; settings: Homo sapiens; procedure, shortened: as §1
HT-29 [21] = assay: Compound level in 72 h DFMO (5 mM)-treated HT-29 cells after exposure to 25 uM spermidine; format: functional, cell-based; settings: Homo sapiens
SV3T3 [22] = assay: Compound level in 96 hr DFMO (5 mM)-treated SV3T3 cells after exposure to 10 uM spermine; format: functional, cell-based; settings: Mus musculus

tR [1]: 33.9 min
SMILES: NCCCCNCCCN [SPERMIDINE]
Level (nM (mg of protein)-1) (HT-29 [2]): 23.6
Level (nM (mg of protein)-1) (L1210 [3]): 0.2
Level (nM (mg of protein)-1) (L1210 [4]): 6.4
Level (nM (mg of protein)-1) (L1210 [5]): 38
Level (nM (mg of protein)-1) (SV3T3 [6]): 26.4
Level (nM (mg of protein)-1) (SV3T3 [7]): 3.1
Level (nM (mg of protein)-1) (HT-29 [8]): 9.8
Level (nM (mg of protein)-1) (Homo sapiens): 0.4
Level (nM (mg of protein)-1) (SV3T3 [9]): 2.6
Level (nM (mg of protein)-1) (SV3T3 [10]): 8.7
Level (nM (mg of protein)-1) (HT-29 [11]): 0.3
Level (nM (mg of protein)-1) (HT-29 [12]): 7.9
Level (nM (mg of protein)-1) (HT-29 [13]): 13.4
Level (nM (mg of protein)-1) (L1210 [14]): 41
Level (nM (mg of protein)-1) (L1210 [15]): 1
Level (nM (mg of protein)-1) (HT-29 [16]): 0.4
Level (nM (mg of protein)-1) (HT-29 [17]): 4.4
Level (nM (mg of protein)-1) (SV3T3 [18]): 0.3
Level (nM (mg of protein)-1) (HT-29 [19]): 4.8
Level (nM (mg of protein)-1) (HT-29 [20]): 0.7
Level (nM (mg of protein)-1) (HT-29 [21]): 25.1
Level (nM (mg of protein)-1) (SV3T3 [22]): 11.5
